Results reported in article PMC5553283 (Journal of natural products, 2017).

Columns and labels:
[1] = test system: murine xenograft models of breast cancer; details: systemic i.p. injection ref 23, 25; cited from earlier work
[2] = test system: SCC-4 xenografts; assay: Antitumor efficacy of intratumorally administered taccalonolides; format: in vivo; details: intratumoral
[3] = human, microsomes
[4] = Hydrolysis of the C-15 acetoxy group of AF to AJ; format: physicochemical; details: serum in vitro
[5] = In vivo pharmacokinetic assessment in mice, plasma LC-MS; details: 300 µg IV, mouse plasma
In short: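 Female athymic nude mice, 6–7 weeks, got a single 300 µg tail-vein bolus in 100 µL PBS/5% ethanol. Blood was taken by cardiac puncture under CO2 anaesthesia pre-dose, at end of infusion, 0.25, 0.5, 1 and 2 h (3–5 mice/time point). EDTA plasma (1,200 rcf, 10 min), 100 µL extracted into 1 mL cold ethyl acetate. Quantified against 1/X2-weighted linear calibration. Non-compartmental AUC by linear trapezoid, extrapolated to infinity.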

| rate of clearance (microsomal intrinsic clearance) [3] | NADPH-dependent intrinsic clearance ([3]; pH 7.4) | SMILES | antitumor efficacy on systemic administration [1] | weight loss or other toxicities ([2]; two 40 µg injections on days 0 and 3) | NADPH-free intrinsic clearance ([3]; pH 7.4) | hydrolysis of the C-15 acetoxy group [4] | effect on tumor growth ([2]; 20 µg total dose) | effect on tumor growth ([2]; 80 µg total dose, over the course of the trial) | drug in the plasma 120 min after injection [5] |
| --- | --- | --- | --- | --- | --- | --- | --- | --- | --- |
|  |  | CC(=O)O[C@@H]1[C@H]2[C@H]3[C@H]([C@H](OC(C)=O)[C@H](OC(C)=O)[C@]2(C)[C@H]2[C@H](C)[C@H]4O[C@]45OC(=O)[C@@](C)(O)[C@]5(C)[C@H]12)[C@]1(C)[C@H](C[C@@H]2O[C@@H]2[C@@H]1OC(C)=O)C(=O)[C@@H]3O [taccalonolide AF] | demonstrated antitumor efficacy | no associated weight loss or other toxicities | 0.0 mL/min/mg | observed |  |  |  |
|  |  | CC(=O)O[C@H]1[C@H]2[C@H]([C@@H]3[C@@H](O)[C@@H]4[C@H]([C@H](C)[C@H]5O[C@]56OC(=O)[C@@](C)(O)[C@]46C)[C@@]3(C)[C@H]1OC(C)=O)[C@@H](O)C(=O)[C@H]1C[C@@H]3O[C@@H]3[C@H](OC(C)=O)[C@]21C [taccalonolide AJ] | no evidence of antitumor efficacy |  |  |  | no inhibition of tumor growth | robust and prolonged inhibition of tumor growth | no drug detectable |
| no clearance | 0.0 mL/min/mg | CC(=O)CC(c1ccccc1)c1c(O)c2ccccc2oc1=O (centres unmarked) [warfarin] |  |  | 0.0 mL/min/mg |  |  |  |  |
